{"source": "ChEMBL document CHEMBL3813669", "about": "“Synthesis and in vitro evaluation of hydrazinyl phthalazines against malaria parasite, Plasmodium falciparum” (Bioorg Med Chem Lett, 2016)", "key": {"Plasmodium falciparum [1]": {"tested_on": "Plasmodium falciparum", "experiment": "Antiplasmodial activity against Plasmodium falciparum 3D7 trophozoite stage infected in human RBCs assessed as reduction in parasitemia at 1 to 100 uM after 48 hrs by Hoechst-3342 staining based flow cytometric analysis", "type": "functional, organism-based", "how_it_was_run": "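3D7 parasites at trophozoite stage (~30 hpi) were exposed to 1, 20 and 100 μM compound, with DMSO-treated negative control. Parasitemia was read by flow cytometry after 48 h.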"}, "Plasmodium falciparum [2]": {"tested_on": "Plasmodium falciparum", "experiment": "Antiplasmodial activity against chloroquine-resistant Plasmodium falciparum K1 infected in human RBCs assessed as reduction in parasitemia after 48 hrs by Hoechst-3342 staining based flow cytometric analysis", "type": "functional, organism-based", "conditions": "K1, 48 h", "how_it_was_run": "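The K1 strain was screened across a 0–100 μM compound range alongside 3D7, and IC50 values were derived from parasitemia. Giemsa-stained smears from representative experiments were also examined by microscopy for parasite phenotype.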"}, "Plasmodium falciparum [3]": {"tested_on": "Plasmodium falciparum", "experiment": "Antiplasmodial activity against Plasmodium falciparum 3D7 trophozoite stage infected in human RBCs assessed as reduction in parasitemia after 48 hrs by Hoechst-3342 staining based flow cytometric analysis", "type": "functional, organism-based", "conditions": "3D7, 48 h", "how_it_was_run": "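Trophozoite-stage 3D7 parasites (~24–26 hpi) were exposed to 1.6 μM to 100 μM compound for 48 h, with DMSO-treated parasites as negative control and chloroquine as positive control. Parasitemia was read by flow cytometry, and IC50 was estimated from the concentration series.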"}, "[4]": {"experiment": "Selectivity index, ratio of IC50 for MDCK cells to IC50 for Plasmodium falciparum 3D7", "how_it_was_run": "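Ratio computed as […]. The 3D7 IC50 came from trophozoite-stage parasites (~24-26 hpi) incubated 48 h with 1.6-100 μM compound, with DMSO and chloroquine controls. The MDCK IC50 came from the MTT assay tested up to 200 μM.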"}, "MDCK": {"tested_on": "MDCK", "experiment": "Cytotoxicity against MDCK cells assessed as cell viability measured after overnight incubation by MTT assay", "type": "cell-based", "conditions": "Canis lupus familiaris", "how_it_was_run": "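MDCK cells were tested by MTT viability assay at compound concentrations up to 200 μM, alongside controls.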"}, "Plasmodium falciparum [5]": {"tested_on": "Plasmodium falciparum", "experiment": "Antiplasmodial activity against Plasmodium falciparum 3D7 infected in human RBCs assessed as inhibition of ring to trophozoite stage transition at 4 times IC50 measured after 12 hrs by flow cytometric analysis", "type": "functional, organism-based", "how_it_was_run": "(§1)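 Synchronised 3D7 cultures received compound at ring (2-4 h), trophozoite (24-26 h) or schizont (36-38 h) stage. Dosing was 4×, 2×, 1× and 0.25× the IC50 estimated from the 3D7 dose-response. Samples were harvested about 12 h later, and stage progression and morphology were monitored by flow cytometry and microscopy.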"}, "Plasmodium falciparum [6]": {"tested_on": "Plasmodium falciparum", "experiment": "Antiplasmodial activity against Plasmodium falciparum 3D7 infected in human RBCs assessed as inhibition of trophozoite to schizont stage transition at 2 and 4 times IC50 measured after 12 hrs by flow cytometric analysis", "type": "functional, organism-based", "how_it_was_run": "as §1"}, "Plasmodium falciparum [7]": {"tested_on": "Plasmodium falciparum", "experiment": "Antiplasmodial activity against Plasmodium falciparum 3D7 infected in human RBCs assessed as inhibition of schizont to ring stage transition at 2 and 4 times IC50 measured after 12 hrs by flow cytometric analysis", "type": "functional, organism-based", "how_it_was_run": "as §1"}, "Plasmodium falciparum [8]": {"tested_on": "Plasmodium falciparum", "experiment": "Antiplasmodial activity against Plasmodium falciparum 3D7 infected in human RBCs assessed as inhibition of schizont to ring stage transition at 4 times IC50 measured after 12 hrs by flow cytometric analysis", "type": "functional, organism-based", "how_it_was_run": "as §1"}, "Plasmodium falciparum [9]": {"tested_on": "Plasmodium falciparum", "experiment": "Antiplasmodial activity against Plasmodium falciparum 3D7 infected in human RBCs assessed as inhibition of trophozoite to schizont stage transition at 0.25 to 4 times IC50 measured after 12 hrs by flow cytometric analysis", "type": "functional, organism-based", "how_it_was_run": "as §1"}, "Plasmodium falciparum [10]": {"tested_on": "Plasmodium falciparum", "experiment": "Antiplasmodial activity against Plasmodium falciparum 3D7 infected in human RBCs assessed as inhibition of ring to trophozoite stage transition at 0.25 to 4 times IC50 measured after 12 hrs by flow cytometric analysis", "type": "functional, organism-based", "how_it_was_run": "as §1"}, "Plasmodium falciparum [11]": {"tested_on": "Plasmodium falciparum", "experiment": "Antiplasmodial activity against Plasmodium falciparum 3D7 infected in human RBCs assessed as inhibition of merozoite maturation at schizont stage at IC50 by Giemsa-staining based microscopic analysis", "type": "functional, organism-based"}, "Plasmodium falciparum [12]": {"tested_on": "Plasmodium falciparum", "experiment": "Antiplasmodial activity against Plasmodium falciparum 3D7 infected in human RBCs assessed as inhibition of schizont to ring stage transition at 1 to 4 times IC50 measured after 12 hrs by flow cytometric analysis", "type": "functional, organism-based", "how_it_was_run": "as §1"}}, "note": "Calls of active or inactive are those of the source. No cut-off for these calls is given here."}
{"smiles": "C(=N\\Nc1nncc2ccccc12)/c1ccc2c(c1)CCO2", "values": [{"measurement": "inhibition", "setting": "Plasmodium falciparum [1]", "value": "Active"}]}
{"smiles": "Cc1[nH]c2ccccc2c1/C=N/Nc1nncc2ccccc12", "values": [{"measurement": "IC50", "setting": "Plasmodium falciparum [2]", "value": 5.98, "unit": "µM"}, {"measurement": "IC50", "setting": "Plasmodium falciparum [3]", "value": 12.2, "unit": "µM"}, {"measurement": "Ratio IC50", "setting": "[4]", "value": 16.42}, {"measurement": "IC50", "setting": "MDCK", "value": "> 200", "unit": "µM"}, {"measurement": "inhibition", "setting": "Plasmodium falciparum [5]", "value": "Active"}, {"measurement": "inhibition", "setting": "Plasmodium falciparum [6]", "value": "Active"}, {"measurement": "inhibition", "setting": "Plasmodium falciparum [7]", "value": "Active"}]}
{"smiles": "CS(=O)(=O)c1ccc(/C=N/Nc2nncc3ccccc23)cc1", "values": [{"measurement": "inhibition", "setting": "Plasmodium falciparum [1]", "value": "Active"}]}
{"smiles": "C(=N\\Nc1nncc2ccccc12)/c1c[nH]c2ccccc12", "values": [{"measurement": "IC50", "setting": "Plasmodium falciparum [2]", "value": 6.66, "unit": "µM"}, {"measurement": "inhibition", "setting": "Plasmodium falciparum [8]", "value": "Active"}, {"measurement": "IC50", "setting": "Plasmodium falciparum [3]", "value": 13.7, "unit": "µM"}, {"measurement": "Ratio IC50", "setting": "[4]", "value": 14.56}, {"measurement": "inhibition", "setting": "Plasmodium falciparum [9]", "value": "inactive"}, {"measurement": "IC50", "setting": "MDCK", "value": "> 200", "unit": "µM"}, {"measurement": "inhibition", "setting": "Plasmodium falciparum [10]", "value": "inactive"}]}
{"smiles": "Cc1cc(/C=N/Nc2nncc3ccccc23)c([N+](=O)[O-])cc1C", "values": [{"measurement": "inhibition", "setting": "Plasmodium falciparum [1]", "value": "Active"}]}
{"smiles": "O=c1cc(/C=N/Nc2nncc3ccccc23)oc2ccccc12", "values": [{"measurement": "inhibition", "setting": "Plasmodium falciparum [1]", "value": "Active"}]}
{"smiles": "Cn1ccnc1/C=N/Nc1nncc2ccccc12", "values": [{"measurement": "IC50", "setting": "Plasmodium falciparum [2]", "value": 2.23, "unit": "µM"}, {"measurement": "IC50", "setting": "Plasmodium falciparum [3]", "value": 3.5, "unit": "µM"}, {"measurement": "Ratio IC50", "setting": "[4]", "value": 57.22}, {"measurement": "inhibition", "setting": "Plasmodium falciparum [9]", "value": "inactive"}, {"measurement": "IC50", "setting": "MDCK", "value": "> 200", "unit": "µM"}, {"measurement": "inhibition", "setting": "Plasmodium falciparum [10]", "value": "inactive"}, {"measurement": "inhibition", "setting": "Plasmodium falciparum [11]", "value": "Active"}, {"measurement": "inhibition", "setting": "Plasmodium falciparum [12]", "value": "Active"}]}
{"smiles": "C(=N\\Nc1nncc2ccccc12)/C1CC1", "values": [{"measurement": "inhibition", "setting": "Plasmodium falciparum [1]", "value": "Active"}]}
{"smiles": "C(=N\\Nc1nncc2ccccc12)/c1c(-c2ccccc2)[nH]c2ccccc12", "values": [{"measurement": "IC50", "setting": "Plasmodium falciparum [2]", "value": 2.43, "unit": "µM"}, {"measurement": "IC50", "setting": "Plasmodium falciparum [3]", "value": 3.49, "unit": "µM"}, {"measurement": "Ratio IC50", "setting": "[4]", "value": 57.31}, {"measurement": "IC50", "setting": "MDCK", "value": "> 200", "unit": "µM"}, {"measurement": "inhibition", "setting": "Plasmodium falciparum [10]", "value": "inactive"}, {"measurement": "inhibition", "setting": "Plasmodium falciparum [6]", "value": "Active"}, {"measurement": "inhibition", "setting": "Plasmodium falciparum [7]", "value": "Active"}]}
{"smiles": "Oc1ccc(Cl)cc1/C=N\\Nc1nncc2ccccc12", "values": [{"measurement": "IC50", "setting": "Plasmodium falciparum [2]", "value": 1.69, "unit": "µM"}, {"measurement": "IC50", "setting": "Plasmodium falciparum [3]", "value": 1.65, "unit": "µM"}, {"measurement": "Ratio IC50", "setting": "[4]", "value": 60.75}, {"measurement": "inhibition", "setting": "Plasmodium falciparum [9]", "value": "inactive"}, {"measurement": "IC50", "setting": "MDCK", "value": "> 100", "unit": "µM"}, {"measurement": "inhibition", "setting": "Plasmodium falciparum [10]", "value": "inactive"}, {"measurement": "inhibition", "setting": "Plasmodium falciparum [11]", "value": "Active"}, {"measurement": "inhibition", "setting": "Plasmodium falciparum [7]", "value": "Active"}]}
